Results published in ChEMBL document CHEMBL1157487, “Discovery of potent CCR4 antagonists: Synthesis and structure-activity relationship study of 2,4-diaminoquinazolines” (Bioorg Med Chem, 2008).

Tests used:
[1] = target: T1, C-C chemokine receptor type 4 (Homo sapiens) (UniProt P51679); assay: Displacement of [125I]CCl22 from human CCR4 receptor expressed in mouse B300-19 cells at 1 uM by SPA; assay type: cell-based
T1 sequence (whole entry): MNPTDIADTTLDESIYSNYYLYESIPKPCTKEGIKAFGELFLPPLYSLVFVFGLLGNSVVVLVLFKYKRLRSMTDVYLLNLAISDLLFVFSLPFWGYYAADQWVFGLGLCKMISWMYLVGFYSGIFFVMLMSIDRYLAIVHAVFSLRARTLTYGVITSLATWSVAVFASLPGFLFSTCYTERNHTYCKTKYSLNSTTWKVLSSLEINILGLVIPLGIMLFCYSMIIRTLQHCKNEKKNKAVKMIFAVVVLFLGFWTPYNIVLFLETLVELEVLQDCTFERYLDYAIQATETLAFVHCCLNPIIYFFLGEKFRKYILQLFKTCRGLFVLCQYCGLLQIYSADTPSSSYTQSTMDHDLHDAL
Summary of the method: (§1)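 SPA on whole human CCR4-expressing B300-19 cells (2×10^5/well) with 25 pM [125I]CCL22 and WGA SPA beads, test compound, in 50 mM Hepes pH 7.4, 5 mM MgCl2, 1 mM CaCl2, 0.1% BSA; 2 h, 25 °C. Nonspecific binding defined with 10 nM unlabeled CCL22. Duplicate, four concentrations, usually two determinations averaged. IC50 by non-linear curve fitting.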

[2] = target: T1, C-C chemokine receptor type 4 (Homo sapiens); assay: Antagonist activity at human CCR4 receptor expressed in mouse B300-19 cells at 1 uM by [35S]GTPgammaS binding assay; assay type: functional, cell-based
Summary of the method: (§2)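 Membranes from human CCR4-expressing B300-19 cells (1 µg protein/well) with 150 pM [35S]GTPγS, 2 µM GDP, 3 nM MDC (CCL22), WGA SPA beads, test compound in 20 mM Hepes-NaOH pH 7.05, 100 mM NaCl, 5 mM MgCl2, 0.2% BSA; 1.5 h, 25 °C. Percent inhibition against no-compound and no-CCL22 controls. Duplicate, four concentrations, usually two determinations averaged. IC50 by non-linear fitting.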

[3] = target: T1, C-C chemokine receptor type 4 (Homo sapiens); assay: Antagonist activity at human CCR4 receptor expressed in mouse B300-19 cells assessed as CCL22-induced chemotaxis by bioluminescent assay; assay type: functional, cell-based
Summary of the method: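 Stably transfected B300-19 cells (human CCR4 cDNA, G418 selection) at 5×10^6 cells/mL in RPMI 1640 with 0.1% BSA, pretreated with test compound; placed over 3 nM human CCL22 in 5-µm-pore polycarbonate filter chambers, 3 h, 37 °C, 5% CO2. Migrated cells quantified by ATP bioluminescence. Controls without compound or without CCL22. Triplicate, four concentrations. IC50 by non-linear curve fitting.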

[4] = target: T2, C-C chemokine receptor type 4 (Homo sapiens, UniProt P51679); assay: Antagonist activity at human CCR4 receptor expressed in mouse B300-19 cells by [35S]GTPgammaS binding assay; assay type: functional, cell-based; summary of the method: as §2
T2 sequence (P51679 whole entry): T1 sequence (whole entry)

[5] = target: T3, C-C chemokine receptor type 4 (Mus musculus) (UniProt P51680); assay: Antagonist activity at mouse CCR4 receptor expressed in mouse B300-19 cells assessed as CCL22-induced chemotaxis by bioluminescent assay; assay type: functional, cell-based
T3 sequence (whole entry): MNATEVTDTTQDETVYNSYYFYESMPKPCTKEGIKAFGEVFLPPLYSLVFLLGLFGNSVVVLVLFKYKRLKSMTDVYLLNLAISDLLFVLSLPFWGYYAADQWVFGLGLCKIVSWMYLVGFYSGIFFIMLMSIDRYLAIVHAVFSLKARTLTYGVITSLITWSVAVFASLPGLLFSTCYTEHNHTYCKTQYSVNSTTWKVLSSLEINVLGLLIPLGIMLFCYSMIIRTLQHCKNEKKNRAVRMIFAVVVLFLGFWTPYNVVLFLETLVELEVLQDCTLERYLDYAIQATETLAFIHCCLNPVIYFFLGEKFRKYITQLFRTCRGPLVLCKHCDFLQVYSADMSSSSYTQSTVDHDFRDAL
Summary of the method: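 Chemotaxis of B300-19 stable transformants carrying mouse CCR4 cDNA, suspended at 5×10^6 cells/mL in RPMI 1640 plus 0.1% BSA with test compound; 1 nM mouse CCL22 in lower wells, 5-µm pore filters, 3 h at 37 °C, 5% CO2. Migrated cells counted by ATP bioluminescence. Triplicate at four concentrations. IC50 from non-linear curve fit.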

[6] = target: T2, C-C chemokine receptor type 4; assay: Displacement of [125I]CCl22 from human CCR4 receptor expressed in mouse B300-19 cells by SPA; assay type: cell-based; summary of the method: as §1
[7] = Cytotoxicity against CCR4 expressing mouse B300-19 cells at 3 uM after 12 hrs by alamar blue assay; assay type: cell-based; details: b300-19, 12 h
Summary of the method: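 CCR4-expressing B300-19 cells (5×10^4/well) in RPMI 1640 with 10% FBS, 2-mercaptoethanol and antibiotics, 37 °C, 5% CO2, exposed to 0.3–10 µM compound for 12 h, then Alamar Blue for 4 h; fluorescence read at excitation 570 and emission 600 nm. Viability relative to untreated wells; minimum cytotoxic dose is the concentration lowering viability below 70%.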

[8] = target: T1, C-C chemokine receptor type 4 (Homo sapiens); assay: Antagonist activity at human CCR4 receptor expressed in mouse B300-19 cells assessed as CCL22-induced chemotaxis at 1 uM by bioluminescent assay; assay type: functional, cell-based

SMILES	inhibition [1]	inhibition [2]	Activity [3]	IC50 [4]	Activity [5]	IC50 [6]	Activity [7]	inhibition [8]
COc1cc2nc(N(C)CCc3ccccc3)nc(NC3CCCCCC3)c2cc1OC	< 0%	< 0%						
COc1cc2nc(N3CCC(C)CC3)nc(NC3CCCCCC3)c2cc1OC	15%	12%						
COc1ccc2nc(N3CCC(N4CCCC4)CC3)nc(NC3CCCCCC3)c2c1		10%	0.41 µM	0.031 µM	0.8 µM			
COc1cc2nc(N3CCC(N(C)C4CCCC4)CC3)nc(NC3CCCCCC3)c2cc1OC	0%	10%	0.12 µM	0.018 µM	0.35 µM			
COc1cc2nc(NCc3ccccc3)nc(NC3CCCCCC3)c2cc1OC	< 0%	13%						
CCOC(=O)N1CCC(Nc2nc(N3CCC(N4CCCC4)CC3)nc3cc(OC)c(OC)cc23)CC1	6%	10%						
COc1cc2nc(N3CCC(N4CCCC4)CC3)nc(NC3CCCCCC3)c2cc1OC	100%	93%	0.2 µM	0.019 µM	0.13 µM	0.07 µM	Toxic	
COc1cc2nc(N3CCC(C(N)=O)CC3)nc(NC3CCCCCC3)c2cc1OC	< 0%	17%						
COc1cc2nc(N3CCN(C)CC3)nc(NC3CCCCCC3)c2cc1OC	< 0%	13%						
COc1cc2nc(N3CCN(c4ccccc4)CC3)nc(NC3CCCCCC3)c2cc1OC	7%	7%						
COc1cc2nc(N3CCC(N4CCC(F)CC4)CC3)nc(NC3CCCCCC3)c2cc1OC	0%	10%	0.31 µM	0.032 µM	0.6 µM			
COc1cc2nc(N3CCN(C(C)C)CC3)nc(NC3CCCCCC3)c2cc1OC	68%	68%		0.22 µM		0.66 µM		
COc1cc2nc(N3CCC(N4CCCC4)CC3)nc(NCCc3ccccc3)c2cc1OC	4%	7%						
COc1cc2nc(NCCc3ccccc3)nc(NC3CCCCCC3)c2cc1OC	< 0%	16%						
COc1cc2nc(N3CCC(N4CCCC4)CC3)nc(NC3CCN(Cc4ccccc4)CC3)c2cc1OC	< 0%	4%						
COc1cc2nc(N3CCC(N4CCCC4)CC3)nc(NC3CCCCCCC3)c2cc1OC	54%	71%		0.2 µM		1.2 µM		
COc1cc2nc(N3CCN(C4CCCCC4)CC3)nc(NC3CCCCCC3)c2cc1OC	0%	10%	0.23 µM	0.055 µM	0.21 µM			
COc1cc2nc(N3CCC(N(C)C)CC3)nc(NC3CCCCCC3)c2cc1OC	77%	65%		0.26 µM		0.73 µM		
COc1cc2nc(NCCN3CCCCC3)nc(NC3CCCCCC3)c2cc1OC	18%	1%						
COc1cc2nc(N3CCC(N4CCCCC4)CC3)nc(NC3CCCCCC3)c2cc1OC	100%	92%	0.14 µM	0.018 µM	0.039 µM	0.073 µM		
COc1cc2nc(C3CCN(C4CCCCC4)CC3)nc(NC3CCCCCC3)c2cc1OC		10%		0.51 µM				12%

SMILES	inhibition [1]	inhibition [2]	Activity [3]	IC50 [4]	Activity [5]	IC50 [6]	Activity [7]	inhibition [8]
COc1cc2nc(N3CCC(N4CCCC4)CC3)nc(N3CCCCC3)c2cc1OC	19%	8%						
COc1ccc2c(NC3CCCCCC3)nc(N3CCC(N4CCCC4)CC3)nc2c1		10%	0.12 µM	0.013 µM	0.22 µM			
COc1cc2nc(NCCCN3CCCC3)nc(NC3CCCCCC3)c2cc1OC	16%	35%						
COc1cc2nc(NCc3cccs3)nc(NC3CCCCCC3)c2cc1OC	< 0%	0%						
COc1cc2nc(N3CCC(N4CCCC4)CC3)nc(N3CCOCC3)c2cc1OC	2%	< 0%						
c1ccc2c(NC3CCCCCC3)nc(N3CCC(N4CCCC4)CC3)nc2c1		10%	1.4 µM	0.2 µM				
COc1cc2nc(N3CCC(N4CCCC4)CC3)nc(NC3CCCCC3)c2cc1OC	54%	71%		0.48 µM		1.9 µM		
COc1cc2nc(N3CCOCC3)nc(NC3CCCCCC3)c2cc1OC	8%	< 0%						
COc1cc2nc(N3CCCCC3)nc(NC3CCCCCC3)c2cc1OC	11%	7%						
COc1cc2nc(NC(C)C)nc(NC3CCCCCC3)c2cc1OC	6%	< 0%						
COc1cc2nc(NCCCN3CCCC3=O)nc(NC3CCCCCC3)c2cc1OC	8%	8%						
CCNc1nc(N2CCC(N3CCCC3)CC2)nc2cc(OC)c(OC)cc12	< 0%	3%						
COc1cc2nc(N3CCC(N4CCCC4)CC3)nc(NC3CCCC3)c2cc1OC	17%	18%						
COc1cc2nc(N3CCC(N4CCCC4)CC3)nc(NC3CCC(C(C)(C)C)CC3)c2cc1OC (stereo unspecified)	< 0%	11%						
COc1cc2nc(N3CCC(Cc4ccccc4)CC3)nc(NC3CCCCCC3)c2cc1OC	< 0%	1%						
COc1cc2nc(N3CCC(N4CCCC4)CC3)nc(N(C)C)c2cc1OC	< 0%	< 0%						
COc1cc2nc(N3CCC(N4CCCC4)CC3)nc(NCc3ccccc3)c2cc1OC	< 0%	10%						
COc1cc2nc(N3CCC(N4CCCC4)CC3)nc(NC3CCCCNC3=O)c2cc1OC (stereo unspecified)	16%	16%						
COc1cc2nc(N3CCC(O)CC3)nc(NC3CCCCCC3)c2cc1OC	3%	< 0%						
COc1cc2nc(N3CCC(NC4CCCC4)CC3)nc(NC3CCCCCC3)c2cc1OC	4%	< 0%	0.1 µM	0.013 µM				
